Results as given in ChEMBL document CHEMBL1126613, “Centrally acting serotonergic agents. Synthesis and structure-activity relationships of C-1- or C-3-substituted derivatives of 8-hydroxy-2-(di-n-propylamino)tetralin” (J Med Chem, 1993).
Values joined by “and” are separate entries in the source; they are usually repeats but may differ in a detail not shown here. Identical values can stand only once.

Experiments:
[1] = tested on: Mus musculus; experiment: Behavioral time in mouse face to face assay at 3.3 umol/kg administered perorally (*P<0.05); assay type: functional
How it was run: (§1)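 Male CF-1 mice (Charles River, 19-29 g), 8 pairs per dose, dosed sc, ip or orally in 0.25% methylcellulose or 0.1% citric acid; 30 min absorption housed with familiar partner. Pairs from different home cages placed in small litter-floored cage; face-to-face interaction duration scored visually for 3 min. Wilcoxon rank sum (two-tailed) vs daily control, p < 0.05.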

[2] = tested on: Mus musculus; experiment: Behavioral time in mouse isolation-induced aggression assay at 10 umol/kg administered intraperitoneally (*P<0.05); assay type: functional
How it was run: (§2)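 Male CF-1 mice. Residents were isolated singly for at least 1 month; group-housed intruders were kept 4-6/cage. Mice weighed 28-30 g at first test. Residents got drug ip or orally in 0.25% methylcellulose or 0.1% citric acid 30 min before an untreated intruder was introduced. Latency to fighting was recorded, capped at 600 s. Dosing was blind, 6/group (vehicle n = 12), Wilcoxon rank sum.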

[3] = tested on: Mus musculus; experiment: Behavioral time in mouse face to face assay at 0.03 umol/kg administered perorally; assay type: functional; how it was run: as §1
[4] = tested on: Mus musculus; experiment: In vivo effective dose administered subcutaneously in mouse hypothermia assay.; assay type: functional; settings: sc
How it was run: (§3)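 Charles River CF-1 mice (18-22 g, 4 per dose), housed individually 20 min before testing. Rectal temperature taken before dosing and 20 min after (sc 0.1 mL; oral 0.2 mL by gavage needle). A drop of ≥2 °F counted as positive. Doses started at 30 mg/kg and fell by half-log until 0/4 responded.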

[5] = tested on: Mus musculus; experiment: Behavioral time in mouse isolation-induced aggression assay at 33 umol/kg administered perorally (*P<0.05); assay type: functional; how it was run: as §2
[6] = tested on: Mus musculus; experiment: Behavioral time in mouse face to face assay at 0 umol/kg administered perorally; assay type: functional; how it was run: as §1
[7] = tested on: Mus musculus; experiment: Behavioral time in mouse face to face assay at 0.3 umol/kg administered perorally (*P<0.05); assay type: functional; how it was run: as §1
[8] = tested on: Mus musculus; experiment: Tested in vivo for the maximum temperature decrease in mouse hypothermia assay.; assay type: functional
How it was run: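 CF-1 mice (18-22 g, 4 per dose), dosed sc or orally. Rectal temperature measured before dosing and 20 min after. The mean maximum temperature drop (°F) at 20 min after any dose is recorded as an efficacy index.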

[9] = tested on: Mus musculus; experiment: Behavioral time in mouse face to face assay at 33 umol/kg administered perorally (*P<0.05); assay type: functional; how it was run: as §1
[10] = tested on: Mus musculus; experiment: Behavioral time in mouse isolation-induced aggression assay at 10 umol/kg administered perorally (*P<0.05); assay type: functional; how it was run: as §2
[11] = tested on: Mus musculus; experiment: (§4) Behavioral time in mouse isolation-induced aggression assay at 0 umol/kg administered intraperitoneally; assay type: functional
How it was run: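 Isolated male CF-1 resident mice, housed singly ≥1 month and weighing 28-30 g at testing, were dosed ip or orally in 0.25% methylcellulose or 0.1% citric acid. Dosing was blind, 6 per group (n=12 vehicle). After 30 min an untreated group-housed intruder was introduced. Latency to fighting was recorded, capped at 600 s. Residents rested ≥3 days before reuse. Wilcoxon rank sum.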

[12] = tested on: Mus musculus; experiment: Behavioral time in mouse isolation-induced aggression assay at 0 umol/kg administered perorally (*P<0.05); assay type: functional; how it was run: as §2
[13] = tested on: Mus musculus; experiment: Tested in vivo for the effective dose administered orally in mouse hypothermia assay; assay type: functional; settings: po; how it was run: as §3
[14] = tested on: Rattus norvegicus; experiment: Effect on the synthesis rate of 5 HTP accumulation at the dose of 9.7 uM/kg in the rat ventral limbic brain region; assay type: functional, Limbic system
How it was run: (§5)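 Male Sprague-Dawley rats dosed sc with drug or vehicle at time zero. NSD 1015 (100 mg/kg ip) given 15 min later to block aromatic decarboxylase. Brain DOPA and 5-HTP measured by electrochemical detection with peak integration. Expressed as percent change from NSD 1015 plus saline controls. Control and test groups N = 6 each, compared by unpaired t test.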

[15] = tested on: Rattus norvegicus; experiment: Effect on the synthesis rate of dopamine (DOPA) accumulation at the dose of 9.7 umol/kg in the rat ventral limbic brain region; assay type: functional, Limbic system; how it was run: as §5
[16] = tested on: Rattus norvegicus; experiment: Effect on the synthesis rate of dopamine (DOPA) accumulation at the dose of 68 umol/kg in the rat ventral limbic brain region; assay type: functional, Limbic system; how it was run: as §5
[17] = tested on: Mus musculus; experiment: Behavioral time in mouse face to face assay at 0 umol/kg administered intraperitoneally; assay type: functional; how it was run: as §1
[18] = tested on: Felis catus; experiment: Maximum decrease observed following 1 mg/kg dose; assay type: functional
[19] = organism: Felis catus; experiment: Maximum decrease observed; assay type: functional; design: unit not given here
[20] = tested on: Rattus norvegicus; experiment: Effect on the synthesis rate of 5 HTP accumulation at 68 umol/kg in the rat ventral limbic brain region; assay type: functional, Limbic system; how it was run: as §5
[21] = tested on: Rattus norvegicus; experiment: Effect on the synthesis rate of 5 HTP accumulation at 3.4 umol/kg in the rat ventral limbic brain region; assay type: functional, Limbic system; how it was run: as §5
[22] = tested on: Rattus norvegicus; experiment: Effect on the synthesis rate of dopamine (DOPA) accumulation at 3.4 umol/kg in the rat ventral limbic brain region; assay type: functional, Limbic system; how it was run: as §5
[23] = tested on: Felis catus; experiment: Dose on arterial blood pressure (BP) in anesthetized cat; assay type: functional
How it was run: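 Adult cats (2.5-4.0 kg) anesthetized with ketamine 11 mg/kg im, then chloralose 80 mg/kg iv. Femoral artery cannulated for blood pressure, femoral vein for drug. Ventilated, paralyzed with gallamine 4 mg/kg iv, rectal temperature held at 37-38 °C. Cumulative iv doses given at 20-min intervals. Maximum decrease reported following a 1 mg/kg iv dose.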

[24] = organism: Felis catus; experiment: Dose at which the SND has been reduced to 50% of the pretreatment value; assay type: functional
How it was run: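 Adult cats (2.5-4.0 kg), ketamine 11 mg/kg im then chloralose 80 mg/kg iv, ventilated, gallamine-paralyzed, rectal temperature 37-38 °C. Sympathetic nerve discharge quantified by cumulative integration. Cumulative iv doses were given at 20-min intervals. Value is the dose reducing discharge to 50% of pretreatment.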

[25] = tested on: Mus musculus; experiment: Behavioral time in mouse face to face assay at 35 umol/kg administered perorally; assay type: functional; how it was run: as §1
[26] = tested on: Mus musculus; experiment: Behavioral time in mouse isolation-induced aggression assay at 11 umol/kg administered perorally; assay type: functional; how it was run: as §2
[27] = tested on: Mus musculus; experiment: Behavioral time in mouse isolation-induced aggression assay at 3.5 umol/kg administered perorally; assay type: functional; how it was run: as §2
[28] = tested on: Mus musculus; experiment: as §4; assay type: functional; how it was run: as §2; remark: listed apart in the source
[29] = tested on: Mus musculus; experiment: Behavioral time in mouse isolation-induced aggression assay at 11 umol/kg administered intraperitoneally (*P<0.05); assay type: functional; how it was run: as §2
[30] = tested on: Mus musculus; experiment: Behavioral time in mouse isolation-induced aggression assay at 3.5 umol/kg administered intraperitoneally (*P<0.05); assay type: functional; how it was run: as §2
[31] = tested on: Mus musculus; experiment: Behavioral time in mouse isolation-induced aggression assay at 0 umol/kg administered perorally; assay type: functional; how it was run: as §2
[32] = tested on: Mus musculus; experiment: Behavioral time in mouse face to face assay at 11 umol/kg administered perorally; assay type: functional; how it was run: as §1
[33] = tested on: Mus musculus; experiment: Behavioral time in mouse isolation-induced aggression assay at 35 umol/kg administered perorally (*P<0.05); assay type: functional; how it was run: as §2
[34] = tested on: Mus musculus; experiment: Behavioral time in mouse face to face assay at 3.5 umol/kg administered perorally; assay type: functional; how it was run: as §1

`CCCN(C)[C@@H]1CCc2cccc(OC)c2[C@@H]1CO` was tested, and the Time [1] was 1.7 s, the Time [2] was 329 s and the Time [3] was 1.7 s. For the same compound, the ED50 [4] was 5.7 µmol/kg, the Time [5] was 269 s and the Time [6] was 1.1 s. The Time [7] was 2 s, the TMP.decrease [8] was 9.1 degrees F and 5 degrees F and the Time [9] was 2.1 s. It also gave a Time [10] of 125 s, a Time [11] of 6 s and a Time [12] of 43 s. It also gave an ED50 [13] of 32 µmol/kg.

Compound `CCCN[C@@H]1CCc2cccc(OC)c2[C@@H]1CC1CC1` has an ED50 [4] of 31 µmol/kg, a Change [14] of -25.8% and a TMP.decrease [8] of 7.4 degrees F. The Change [15] was 5%.

Compound `C=CC[C@@H]1c2c(cccc2OC)CC[C@H]1NCCC` (relative stereo) has a Change [16] of 8.1%, a Time [17] of 0.4 s and a Max decrease [18] of 66. For the same compound, the Max decrease [19] was 16, the ED50 [4] was 14 µmol/kg and the TMP.decrease [8] was 10.2 degrees F and 5.8 degrees F. For the same compound, the Change [20] was -16%, the Change [21] was -6.9% and the Change [22] was -4.3%. For the same compound, the BP [23] was 71%, the ED50 [24] was 1.35 µmol/kg and the ED50 [13] was 59 µmol/kg.

Work on `CCCN[C@@H]1CCc2cccc(O)c2[C@@H]1CCC` yielded a Time [25] of 1.1 s, an ED50 [4] of 6.1 µmol/kg and a Time [26] of 146 s. For the same compound, the Time [27] was 28 s, the Time [6] was 1.1 s and the Time [28] was 8 s. The Time [29] was 125 s, the TMP.decrease [8] was 10.4 degrees F and 7.5 degrees F and the Time [30] was 97 s. It also gave a Time [31] of 11 s, a Time [32] of 1.3 s and a Time [33] of 54 s. It also gave a Time [34] of 1.1 s and an ED50 [13] of 46 µmol/kg.
